According to ChEMBL document CHEMBL3621151, “Orally bioavailable Syk inhibitors with activity in a rat PK/PD model” (Bioorg Med Chem Lett, 2015):
Activity calls are given as the source filed them. The rule behind the calls is not given here.

Assays:
[1] = Oral bioavailability in Sprague-Dawley rat at 3 mg/kg administered as cassette dosing; assay type: ADME, organism-based; conditions: in vivo
Method in brief: (§1)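 Cassette dosing in Sprague Dawley rats: iv 1 mg/kg in NMP/PEG200 (3:7) and po 3 mg/kg in CMC/water/Tween (0.5:99:0.5). Dose-normalized values are marked as such.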

[2] = system: Rattus norvegicus; assay: Dose normalized AUC in Sprague-Dawley rat at 3 mg/kg, po administered as cassette dosing; assay type: ADME, organism-based; conditions: in vivo; method in brief: as §1
[3] = target: T1, Tyrosine-protein kinase SYK (Homo sapiens, UniProt P43405)
[4] = system: Rattus norvegicus; assay: Dose normalized Cmax in Sprague-Dawley rat at 1 mg/kg, iv and 3 mg/kg, po administered as cassette dosing; assay type: ADME, organism-based; conditions: in vivo; method in brief: as §1
[5] = system: Liver microsome; assay: Drug metabolism in human liver microsomes assessed as pyrazole hydroxylation; assay type: ADME
[6] = target: T1, Tyrosine-protein kinase SYK; assay: Inhibition of Syk in anti-CD32 stimulated CD14+ human monocytes in presence of 90% human blood assessed as phospho-SLP76 level preincubated for 30 mins followed by anti-CD32 stimulation measured after 5 mins by flow cytometric analysis
[7] = target: T1, Tyrosine-protein kinase SYK; assay: Inhibition of Syk in anti-igM stimulated human Ramos B cells assessed as phospho-BLNK level preincubated for 30 mins followed by anti-IgM stimulation measured after 15 mins by flow cytometric analysis; assay type: cell-based
[8] = system: Liver microsome; assay: Drug metabolism in human liver microsomes assessed as pyrazole N-demethylation; assay type: ADME
[9] = system: Liver microsome; assay: Drug metabolism in rat liver microsomes assessed as pyrazole hydroxylation; assay type: ADME
[10] = system: Liver microsome; assay: Drug metabolism in rat liver microsomes assessed as pyrazole N-demethylation; assay type: ADME
[11] = Mean residence time in Sprague-Dawley rat at 1 mg/kg, iv and 3 mg/kg, po administered as cassette dosing; assay type: ADME, organism-based; conditions: in vivo; method in brief: as §1
[12] = Volume of distribution at steady state in Sprague-Dawley rat at 1 mg/kg, iv and 3 mg/kg, po administered as cassette dosing; assay type: ADME, organism-based; conditions: in vivo, read-out: Vdss; method in brief: as §1
[13] = system: Liver microsome; assay: Drug metabolism in rat liver microsomes assessed as lactam hydroxylation; assay type: ADME
[14] = target: T2, Aurora kinase A (Homo sapiens, UniProt O14965); assay: Inhibition of aurora A kinase (unknown origin) by enzymatic assay
T2 sequence (O14965 whole entry): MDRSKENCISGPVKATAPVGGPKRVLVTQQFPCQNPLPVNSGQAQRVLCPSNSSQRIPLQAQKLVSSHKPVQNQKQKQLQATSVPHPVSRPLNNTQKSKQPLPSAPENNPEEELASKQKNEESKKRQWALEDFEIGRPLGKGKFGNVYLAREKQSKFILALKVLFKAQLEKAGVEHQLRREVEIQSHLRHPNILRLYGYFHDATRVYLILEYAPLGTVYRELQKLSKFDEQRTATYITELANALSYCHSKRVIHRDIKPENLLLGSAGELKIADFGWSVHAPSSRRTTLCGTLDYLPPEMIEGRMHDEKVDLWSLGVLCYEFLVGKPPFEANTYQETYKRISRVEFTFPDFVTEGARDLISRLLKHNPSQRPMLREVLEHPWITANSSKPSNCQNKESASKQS

[15] = system: Liver microsome; assay: Drug metabolism in human liver microsomes assessed as lactam hydroxylation; assay type: ADME
[16] = Clearance in Sprague-Dawley rat at 1 mg/kg, iv and 3 mg/kg, po administered as cassette dosing; assay type: ADME, organism-based; conditions: in vivo; method in brief: as §1
[17] = Ratio of drug level in liver to blood in rat at 1 mg/kg, iv; assay type: ADME, organism-based
Method in brief: (§2)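 Rats received a single 1 mg/kg iv dose. Compound levels were then measured in blood, liver and kidney and expressed as ng/g of matrix. The ratio is tissue level over blood level.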

[18] = target: T3, Voltage-gated inwardly rectifying potassium channel KCNH2 (Homo sapiens, UniProt Q12809); assay: Inhibition of human ERG at 30 uM by manual patch clamp assay
T3 sequence (Q12809 whole entry): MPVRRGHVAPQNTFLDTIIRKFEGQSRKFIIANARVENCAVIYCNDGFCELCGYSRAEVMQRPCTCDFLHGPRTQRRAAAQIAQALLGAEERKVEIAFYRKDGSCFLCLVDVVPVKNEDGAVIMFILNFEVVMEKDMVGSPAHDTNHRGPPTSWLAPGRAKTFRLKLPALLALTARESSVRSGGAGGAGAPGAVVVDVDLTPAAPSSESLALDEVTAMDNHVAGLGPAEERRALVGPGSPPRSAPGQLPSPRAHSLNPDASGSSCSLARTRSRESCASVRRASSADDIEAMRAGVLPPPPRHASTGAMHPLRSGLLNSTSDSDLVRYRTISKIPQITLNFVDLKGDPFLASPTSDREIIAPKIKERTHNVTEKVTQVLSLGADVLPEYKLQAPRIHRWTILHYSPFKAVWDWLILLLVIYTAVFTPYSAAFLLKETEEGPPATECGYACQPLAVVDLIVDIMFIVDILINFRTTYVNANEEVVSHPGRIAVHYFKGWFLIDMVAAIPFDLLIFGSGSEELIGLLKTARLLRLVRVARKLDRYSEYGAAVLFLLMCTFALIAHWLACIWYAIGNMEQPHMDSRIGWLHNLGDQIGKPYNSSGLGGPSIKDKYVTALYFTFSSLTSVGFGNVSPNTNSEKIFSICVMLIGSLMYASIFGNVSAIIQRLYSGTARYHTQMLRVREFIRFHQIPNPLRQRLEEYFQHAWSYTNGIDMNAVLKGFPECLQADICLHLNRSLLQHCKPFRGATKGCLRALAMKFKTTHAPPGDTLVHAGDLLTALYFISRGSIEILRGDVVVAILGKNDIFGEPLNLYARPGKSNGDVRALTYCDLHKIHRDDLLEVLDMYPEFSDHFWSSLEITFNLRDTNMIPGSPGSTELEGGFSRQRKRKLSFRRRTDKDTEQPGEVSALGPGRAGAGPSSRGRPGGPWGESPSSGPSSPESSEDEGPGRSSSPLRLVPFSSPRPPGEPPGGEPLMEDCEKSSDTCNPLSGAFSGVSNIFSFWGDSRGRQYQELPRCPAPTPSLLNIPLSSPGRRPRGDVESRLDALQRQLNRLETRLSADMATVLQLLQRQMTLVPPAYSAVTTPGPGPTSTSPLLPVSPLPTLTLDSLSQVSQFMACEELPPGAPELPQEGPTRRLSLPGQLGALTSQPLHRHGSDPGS

[19] = system: Liver; assay: Drug level in rat liver at 1 mg/kg, iv; assay type: ADME, organism-based; conditions: in vivo
Method in brief: (§3)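 Rats received a single iv dose of 1 mg/kg. Compound concentrations were measured in blood, liver and kidney and expressed as ng/g.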

[20] = system: Blood; assay: Drug level in rat blood at 1 mg/kg, iv; assay type: ADME, organism-based; conditions: in vivo; method in brief: as §3
[21] = target: T3, Voltage-gated inwardly rectifying potassium channel KCNH2; assay: Inhibition of human ERG by automated patch clamp assay
[22] = system: Kidney; assay: Drug level in rat kidney at 1 mg/kg, iv; assay type: ADME, organism-based; conditions: in vivo; method in brief: as §3
[23] = Ratio of drug level in kidney to blood in rat at 1 mg/kg, iv; assay type: ADME, organism-based; method in brief: as §2
[24] = Solubility in pH 6.8 solution; assay type: physicochemical
[25] = Half life in rat liver microsomes; assay type: ADME
[26] = Protein binding in human; assay type: ADME, organism-based; conditions: plasma, read-out: PB (converted)
[27] = Toxicity in micronucleus (unknown origin) by micronucleus test
[28] = system: Salmonella typhimurium; assay: Toxicity in Salmonella typhimurium by Ames test; assay type: organism-based; conditions: salmonella enterica subsp. enterica serovar typhimurium
[29] = Drug uptake in Lewis rat blood at 3 mg/kg, po measured after 2 hrs; assay type: ADME, organism-based; conditions: read-out: Drug uptake
Method in brief: (§4)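 Lewis rats were given a single oral dose of 3 mg/kg. Blood was sampled at 2, 4, 8 and 24 h for compound levels. Ex vivo, peripheral blood monocytes were stimulated through FcγR with anti-CD32 antibody, and SLP76 phosphorylation was quantified as % pSLP76.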

[30] = Drug uptake in Lewis rat blood at 3 mg/kg, po measured after 24 hrs; assay type: ADME, organism-based; conditions: read-out: Drug uptake; method in brief: as §4
[31] = system: Rattus norvegicus; assay: In vivo inhibition of Syk in Lewis rat assessed as reduction in antiCD32-antibody-induced SLP76 phosphorylation in peripheral blood monocytes at 3 mg/kg, po measured after 4 hrs relative to vehicle-treated control; assay type: functional; method in brief: as §4
[32] = system: Rattus norvegicus; assay: In vivo inhibition of Syk in Lewis rat assessed as reduction in antiCD32-antibody-induced SLP76 phosphorylation in peripheral blood monocytes at 3 mg/kg, po measured after 2 hrs relative to vehicle-treated control; assay type: functional; method in brief: as §4
[33] = system: Rattus norvegicus; assay: In vivo inhibition of Syk in Lewis rat assessed as reduction in antiCD32-antibody-induced SLP76 phosphorylation in peripheral blood monocytes at 3 mg/kg, po measured after 24 hrs relative to vehicle-treated control; assay type: functional, organism-based; method in brief: as §4
[34] = target: T3, Voltage-gated inwardly rectifying potassium channel KCNH2; assay: Inhibition of human ERG by binding assay
[35] = system: Rattus norvegicus; assay: In vivo inhibition of Syk in Lewis rat assessed as reduction in antiCD32-antibody-induced SLP76 phosphorylation in peripheral blood monocytes at 3 mg/kg, po measured after 8 hrs relative to vehicle-treated control; assay type: functional; method in brief: as §4
[36] = target: Aurora kinase B (Homo sapiens, UniProt Q96GD4); assay: Inhibition of aurora B kinase (unknown origin) by cell based assay
Chain of Aurora kinase B (Q96GD4 whole entry): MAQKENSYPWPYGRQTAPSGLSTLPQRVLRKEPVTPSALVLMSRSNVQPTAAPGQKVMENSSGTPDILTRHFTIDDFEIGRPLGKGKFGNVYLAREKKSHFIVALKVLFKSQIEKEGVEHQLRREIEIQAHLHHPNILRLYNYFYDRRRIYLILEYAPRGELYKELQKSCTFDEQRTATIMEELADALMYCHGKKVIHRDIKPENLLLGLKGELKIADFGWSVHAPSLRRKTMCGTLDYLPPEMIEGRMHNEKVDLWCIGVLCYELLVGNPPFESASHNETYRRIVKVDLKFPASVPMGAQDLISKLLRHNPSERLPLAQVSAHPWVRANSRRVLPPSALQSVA

[37] = Drug uptake in Lewis rat blood at 3 mg/kg, po measured after 4 hrs; assay type: ADME, organism-based; conditions: read-out: Drug uptake; method in brief: as §4
[38] = Drug uptake in Lewis rat blood at 3 mg/kg, po measured after 8 hrs; assay type: ADME, organism-based; conditions: read-out: Drug uptake; method in brief: as §4

| bioavailability [1] [%] | IC50 [3] [nM] | Cmax/dose [4] [nM] | Drug metabolism [5] | IC50 [6] [nM] | IC50 [7] [nM] | Drug metabolism [8] | Drug metabolism [9] | Drug metabolism [10] | MRT [11] [min] | Vd [12] [L/kg] | Drug metabolism [13] | IC50 [14] [nM] | Drug metabolism [15] | clearance [16] [mL/min/kg] | SMILES | further results |
| --- | --- | --- | --- | --- | --- | --- | --- | --- | --- | --- | --- | --- | --- | --- | --- | --- |
| 30 | 46 | 94 | metabolite_detected | 298 | 161 | metabolite_detected | metabolite_detected | metabolite_detected | 54 | 2.4 | metabolite_detected | 576 | metabolite_detected | 45 | C[C@@H](Oc1cc(-c2cnn(C)c2)cc2nscc12)[C@H]1CNC(=O)C1 | AUC/dose [2]: 1056 nM.hr/(mg/kg); solubility [24]: > 1000 µM; half-life [25]: 34 min; fraction unbound [26]: 0.2 |
| – | – | – | metabolite_detected | – | – | metabolite_detected | metabolite_detected | metabolite_detected | – | – | metabolite_detected | – | metabolite_detected | – | CN(C)c1ccc(-c2cc3ncccc3c(NCCCN)n2)cc1 | – |
| – | 57 | 263 | – | 1020 | 340 | – | – | – | 156 | – | – | – | – | – | C[C@@H](Oc1cc(-c2cnn(C(F)F)c2)cc2nscc12)[C@H]1CNC(=O)C1 | – |
| – | 9 | 803 | – | 230 | 107 | – | – | – | 282 | – | – | – | – | – | C[C@@H](Oc1cc(-c2cnn(C(F)F)c2)cc2ncsc12)[C@H]1CNC(=O)O1 | – |
| – | 26 | 103 | – | 538 | 284 | – | – | – | 42 | – | – | – | – | – | C[C@@H](Oc1nc(-c2cnn(C)c2)cc2ncsc12)[C@H]1CNC(=O)C1 | – |

Continued, compound first:

| SMILES | bioavailability [1] [%] | IC50 [3] [nM] | Cmax/dose [4] [nM] | Drug metabolism [5] | IC50 [6] [nM] | IC50 [7] [nM] | Drug metabolism [8] | Drug metabolism [9] | Drug metabolism [10] | MRT [11] [min] | Vd [12] [L/kg] | Drug metabolism [13] | IC50 [14] [nM] | Drug metabolism [15] | clearance [16] [mL/min/kg] | further results |
| --- | --- | --- | --- | --- | --- | --- | --- | --- | --- | --- | --- | --- | --- | --- | --- | --- |
| COc1ccc(-c2cc3ncsc3c(O[C@H](C)[C@H]3CNC(=O)C3)n2)cc1OC | 35 | 5 | 178 | metabolite_detected | 517 | 132 | metabolite_detected | metabolite_detected | metabolite_detected | 24 | 1.2 | metabolite_detected | ≤ 100 | metabolite_detected | 53 | AUC/dose [2]: 858 nM.hr/(mg/kg) |
| C[C@@H](Oc1cc(-c2cnn(C(F)F)c2)cc2nscc12)[C@H]1CNC(=O)O1 | – | 16 | 614 | – | 197 | 328 | – | – | – | 168 | – | – | – | – | – | – |
| NC(=O)c1nnc(N[C@@H]2CCCC[C@@H]2N)nc1Nc1cccc2cc[nH]c12 | – | – | 80 | – | – | – | – | – | – | – | – | – | – | – | – | Kp [17]: 100; inhibition (INH) [18]: Not Active; Drug uptake [19]: 9175 ng/g; Drug uptake [20]: 41 ng/g; IC50 [21]: 28000 nM; Drug uptake [22]: 3866 ng/g; Kp [23]: 100 |
| C[C@@H](Oc1cc(-c2cnn(C)c2)cc2nscc12)[C@H]1CNC(=O)O1 | 100 | – | 477 | metabolite_detected | – | – | metabolite_detected | metabolite_detected | metabolite_detected | 120 | 1.5 | metabolite_detected | ≤ 100 | metabolite_detected | 12 | – |
| C[C@@H](Oc1nc(-c2cnn(C(F)F)c2)cc2ncsc12)[C@H]1CNC(=O)O1 | 88 | 38 | 917 | metabolite_detected | 522 | 284 | metabolite_detected | metabolite_detected | metabolite_detected | 360 | 1.3 | metabolite_detected | 57 | metabolite_detected | 4 | Activity [27]: Toxic; Activity [28]: Non-toxic; concentration at 2 h [29]: 1930 nM; Drug uptake [19]: 2134 ng/g; concentration at 24 h [30]: 40 nM; inhibition in vivo at 3 mg/kg [31]: 79%; inhibition in vivo at 3 mg/kg [32]: 78%; Drug uptake [20]: 1014 ng/g; inhibition [33]: inactive; IC50 [34]: > 30000 nM; IC50 [21]: > 30000 nM; inhibition in vivo at 3 mg/kg [35]: 60%; Drug uptake [22]: 1433 ng/g; IC50 [36]: 110 nM; concentration at 4 h [37]: 1340 nM; concentration at 8 h [38]: 827 nM |
| C[C@@H](Oc1nc(-c2cnn(C)c2)cc2nscc12)[C@H]1CNC(=O)C1 | 27 | 40 | 109 | metabolite_detected | 290 | 247 | metabolite_detected | metabolite_detected | metabolite_detected | 30 | 2.4 | metabolite_detected | 800 | metabolite_detected | 86 | AUC/dose [2]: 577 nM.hr/(mg/kg); solubility [24]: > 1000 µM; half-life [25]: 34 min; fraction unbound [26]: 0.2 |
| C[C@@H](Oc1cc(-c2cnn(C)c2)cc2ncsc12)[C@H]1CNC(=O)C1 | – | 33 | – | – | 186 | 89 | – | – | – | – | – | – | – | – | – | – |
